ChEMBL document CHEMBL1165850, “Synthesis, biological evaluation and molecular docking of novel series of spiro [(2H,3H) quinazoline-2,1'- cyclohexan]-4(1H)-one derivatives as anti-inflammatory and analgesic agents” (Eur J Med Chem, 2010)

What follows are compounds tested on Rattus norvegicus (assay: Antiinflammatory activity in rat assessed as reduction in carrageenan-induced paw edema at 9 mg/kg, ip administered 1 hr before carrageenan challenge measured after 1 hr). Conditions: route intraperitoneal.
Assay type: functional
Design: unit not given here
In short: (§1)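 Adult rats of either sex (150–200 g), randomly grouped. Compounds were dissolved in DMSO and given i.p. at 9 mg/kg; indomethacin was given at 10 mg/kg; controls received DMSO i.p. Dosing was 1 h before 100 ul of 1% carrageenan in saline injected subplantar into the right hind paw. Paw volume was measured by planimeter before and at 1, 2, 3 and 4 h. Values are mean ± S.E., analysed by one-way ANOVA with LSD.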
`CCOC(=O)c1ccc(N2C(=O)c3ccccc3NC23CCCCC3)cc1` gave an Activity of 44.2. `NNC(=O)c1ccc(N2C(=O)c3ccccc3NC23CCCCC3)cc1` showed an Activity of 57.5. Work on `N#Cc1c(-c2ccccc2O)cc(-c2ccc(N3C(=O)c4ccccc4NC34CCCCC4)cc2)[nH]c1=N` yielded an Activity of 61. Compound `O=C(/C=C/c1ccco1)c1ccc(N2C(=O)c3ccccc3NC23CCCCC3)cc1` has an Activity of 60.4. `CC(=O)N1N=C(c2ccc(N3C(=O)c4ccccc4NC34CCCCC4)cc2)CC1c1ccco1` (stereo unspecified) showed an Activity of 49.9. `NS(=O)(=O)c1ccc(N2C(=O)c3ccccc3NC23CCCCC3)cc1` was tested, and the Activity was 57.7. `O=C(NN1C(=O)CN(C2CCCCC2)C1=S)c1ccc(N2C(=O)c3ccccc3NC23CCCCC3)cc1` was tested, and the Activity was 54.9. `O=C(NN1C(=O)CSC1c1cccs1)c1ccc(N2C(=O)c3ccccc3NC23CCCCC3)cc1` (stereo unspecified) showed an Activity of 56.2. `N#Cc1c(-c2ccc(F)cc2)cc(-c2ccc(N3C(=O)c4ccccc4NC34CCCCC4)cc2)[nH]c1=N` showed an Activity of 66.4.

These compounds were tested on Mus musculus (assay: Analgesic activity in mouse assessed as reaction time at 20 mg/kg administered 1 hr before test measured after 1 hr by hot plate test). Conditions: not given.
Assay type: functional
In short: (§2)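 Hot-plate test in adult mice (20–25 g), plate at 52 °C (±0.1 °C). Vehicle, compounds or tramadol (20 mg/Kg b wt) were given 60 min before testing. Latency to lick a hind paw or jump was recorded before dosing and at 1 and 2 h after. Values are mean ± S.E. of six animals per group, with Dunnett's test against control.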
For `COc1cccc(C2(O)CCCCC2CN(C)C)c1` (stereo unspecified) [TRAMADOL], the Time was 17.6 s.

These compounds were tested on Mus musculus (assay: Analgesic activity in mouse assessed as reaction time administered 1 hr before test measured after 2 hrs by hot plate test). Conditions: not given.
Assay type: functional
In short: as §2
`CCOC(=O)c1ccc(N2C(=O)c3ccccc3NC23CCCCC3)cc1` gave a Time of 14.6 s. Work on `NNC(=O)c1ccc(N2C(=O)c3ccccc3NC23CCCCC3)cc1` yielded a Time of 17 s. Work on `N#Cc1c(-c2ccccc2O)cc(-c2ccc(N3C(=O)c4ccccc4NC34CCCCC4)cc2)[nH]c1=N` yielded a Time of 18.4 s. For `O=C(/C=C/c1ccco1)c1ccc(N2C(=O)c3ccccc3NC23CCCCC3)cc1`, the Time was 17.1 s. `CC(=O)N1N=C(c2ccc(N3C(=O)c4ccccc4NC34CCCCC4)cc2)CC1c1ccco1` (stereo unspecified) gave a Time of 17 s. `NS(=O)(=O)c1ccc(N2C(=O)c3ccccc3NC23CCCCC3)cc1` gave a Time of 17.5 s. Work on `O=C(NN1C(=O)CN(C2CCCCC2)C1=S)c1ccc(N2C(=O)c3ccccc3NC23CCCCC3)cc1` yielded a Time of 13 s. `O=C(NN1C(=O)CSC1c1cccs1)c1ccc(N2C(=O)c3ccccc3NC23CCCCC3)cc1` (stereo unspecified) gave a Time of 18.4 s. `N#Cc1c(-c2ccc(F)cc2)cc(-c2ccc(N3C(=O)c4ccccc4NC34CCCCC4)cc2)[nH]c1=N` gave a Time of 17.8 s.

Each compound was assayed on Mus musculus (assay: Analgesic activity in mouse assessed as reaction time administered 1 hr before test measured after 1 hr by hot plate test). Conditions: not given.
Assay type: functional
In short: as §2
For `CCOC(=O)c1ccc(N2C(=O)c3ccccc3NC23CCCCC3)cc1`, the Time was 12 s. `NNC(=O)c1ccc(N2C(=O)c3ccccc3NC23CCCCC3)cc1` was tested, and the Time was 9.4 s. `N#Cc1c(-c2ccccc2O)cc(-c2ccc(N3C(=O)c4ccccc4NC34CCCCC4)cc2)[nH]c1=N` gave a Time of 14.6 s. In the case of `O=C(/C=C/c1ccco1)c1ccc(N2C(=O)c3ccccc3NC23CCCCC3)cc1`, the Time is reported as 9.6 s. `CC(=O)N1N=C(c2ccc(N3C(=O)c4ccccc4NC34CCCCC4)cc2)CC1c1ccco1` (stereo unspecified) showed a Time of 9.5 s. Compound `NS(=O)(=O)c1ccc(N2C(=O)c3ccccc3NC23CCCCC3)cc1` has a Time of 9.5 s. In the case of `O=C(NN1C(=O)CN(C2CCCCC2)C1=S)c1ccc(N2C(=O)c3ccccc3NC23CCCCC3)cc1`, the Time is reported as 8.9 s. Work on `O=C(NN1C(=O)CSC1c1cccs1)c1ccc(N2C(=O)c3ccccc3NC23CCCCC3)cc1` (stereo unspecified) yielded a Time of 21 s. For `N#Cc1c(-c2ccc(F)cc2)cc(-c2ccc(N3C(=O)c4ccccc4NC34CCCCC4)cc2)[nH]c1=N`, the Time was 24.1 s.

What follows are compounds tested on Rattus norvegicus (assay: Antiinflammatory activity in rat assessed as reduction in carrageenan-induced paw edema at 9 mg/kg, ip administered 1 hr before carrageenan challenge measured after 3 hrs). Conditions: route intraperitoneal.
Assay type: functional
Design: unit not given here
In short: as §1
Compound `CCOC(=O)c1ccc(N2C(=O)c3ccccc3NC23CCCCC3)cc1` has an Activity of 67.8. `NNC(=O)c1ccc(N2C(=O)c3ccccc3NC23CCCCC3)cc1` gave an Activity of 82.1. For `N#Cc1c(-c2ccccc2O)cc(-c2ccc(N3C(=O)c4ccccc4NC34CCCCC4)cc2)[nH]c1=N`, the Activity was 68.6. `O=C(/C=C/c1ccco1)c1ccc(N2C(=O)c3ccccc3NC23CCCCC3)cc1` showed an Activity of 94.8. In the case of `CC(=O)N1N=C(c2ccc(N3C(=O)c4ccccc4NC34CCCCC4)cc2)CC1c1ccco1` (stereo unspecified), the Activity is reported as 83.5. In the case of `NS(=O)(=O)c1ccc(N2C(=O)c3ccccc3NC23CCCCC3)cc1`, the Activity is reported as 87.7. With `O=C(NN1C(=O)CN(C2CCCCC2)C1=S)c1ccc(N2C(=O)c3ccccc3NC23CCCCC3)cc1` the Activity was 77.2. `O=C(NN1C(=O)CSC1c1cccs1)c1ccc(N2C(=O)c3ccccc3NC23CCCCC3)cc1` (stereo unspecified) was tested, and the Activity was 55.9. In the case of `N#Cc1c(-c2ccc(F)cc2)cc(-c2ccc(N3C(=O)c4ccccc4NC34CCCCC4)cc2)[nH]c1=N`, the Activity is reported as 81.3.

What follows are compounds tested on Mus musculus (assay: Analgesic activity in mouse assessed as reaction time at 20 mg/kg administered 1 hr before test measured after 2 hrs by hot plate test). Conditions: not given.
Assay type: functional
In short: as §2
`COc1cccc(C2(O)CCCCC2CN(C)C)c1` (stereo unspecified) [TRAMADOL] gave a Time of 18.2 s.

The compounds below were run on Rattus norvegicus (assay: Gastrointestinal toxicity in Wistar rat assessed as ulcerogenic effect at 9 mg/kg, po after 7 hrs). Conditions: in vivo.
Assay type: organism-based
Design: dose 9 mg/kg, route oral
In short: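 Male Wistar rats, 150–175 g, groups of 5, fasted 48 h, then given 9 mg/kg orally as an aqueous suspension (10 mL/kg). Killed 7 h later. Stomachs were opened along the greater curvature and inspected for irritation, scored as number of ulcers, ulcer severity and number of rats with ulcers per 5. Ethanol control, indomethacin reference. Reported as mean ± S.E.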
`COc1ccc2c(c1)c(CC(=O)O)c(C)n2C(=O)c1ccc(Cl)cc1` [INDOMETHACIN] showed a UI of 9.8. With `N#Cc1c(-c2ccccc2O)cc(-c2ccc(N3C(=O)c4ccccc4NC34CCCCC4)cc2)[nH]c1=N` the UI was 2. Work on `O=C(NN1C(=O)CSC1c1cccs1)c1ccc(N2C(=O)c3ccccc3NC23CCCCC3)cc1` (stereo unspecified) yielded a UI of 0.4. `N#Cc1c(-c2ccc(F)cc2)cc(-c2ccc(N3C(=O)c4ccccc4NC34CCCCC4)cc2)[nH]c1=N` was tested, and the UI was 3.2.

These compounds were tested on Rattus norvegicus (assay: Antiinflammatory activity in rat assessed as reduction in carrageenan-induced paw edema at 9 mg/kg, ip administered 1 hr before carrageenan challenge measured after 2 hrs). Conditions: route intraperitoneal.
Assay type: functional
Design: unit not given here
In short: as §1
For `CCOC(=O)c1ccc(N2C(=O)c3ccccc3NC23CCCCC3)cc1`, the Activity was 59.6. Compound `NNC(=O)c1ccc(N2C(=O)c3ccccc3NC23CCCCC3)cc1` has an Activity of 85.7. In the case of `N#Cc1c(-c2ccccc2O)cc(-c2ccc(N3C(=O)c4ccccc4NC34CCCCC4)cc2)[nH]c1=N`, the Activity is reported as 66.6. For `O=C(/C=C/c1ccco1)c1ccc(N2C(=O)c3ccccc3NC23CCCCC3)cc1`, the Activity was 93.8. In the case of `CC(=O)N1N=C(c2ccc(N3C(=O)c4ccccc4NC34CCCCC4)cc2)CC1c1ccco1` (stereo unspecified), the Activity is reported as 88.7. `NS(=O)(=O)c1ccc(N2C(=O)c3ccccc3NC23CCCCC3)cc1` gave an Activity of 78.9. With `O=C(NN1C(=O)CN(C2CCCCC2)C1=S)c1ccc(N2C(=O)c3ccccc3NC23CCCCC3)cc1` the Activity was 66.7. For `O=C(NN1C(=O)CSC1c1cccs1)c1ccc(N2C(=O)c3ccccc3NC23CCCCC3)cc1` (stereo unspecified), the Activity was 65.1. `N#Cc1c(-c2ccc(F)cc2)cc(-c2ccc(N3C(=O)c4ccccc4NC34CCCCC4)cc2)[nH]c1=N` gave an Activity of 78.2.
